Tested on: MS2 coat protein
Test: apparent Kd, MS2 coat protein; higher = weaker binding; RNA-MaP array; FMN 200 µM where present
Outline: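 Stalled E. coli RNA polymerase produced the designs on Illumina sequencing-chip clusters. SNAP-549-labelled MS2 coat protein was added from 0.7 or 1.5 nM, doubling to 3 µM, without and then with constant ligand, in 100 mM Tris-HCl pH 7.5, 80 mM KCl, 4 mM MgCl2, BSA, DTT, yeast tRNA and Tween-20. The apparent Kd is the median of filtered per-cluster fits of green signal normalised to red-channel RNA signal and control-cluster median Fmax.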

[1] = designed as: OFF switch for flavin mononucleotide, no ligand
[2] = ligand present: flavin mononucleotide, designed as: OFF switch for flavin mononucleotide
[3] = designed as: ON switch for flavin mononucleotide, no ligand
[4] = ligand present: flavin mononucleotide, designed as: ON switch for flavin mononucleotide

| Sequence | apparent Kd [1] | apparent Kd [2] | apparent Kd [3] | apparent Kd [4] |
| --- | --- | --- | --- | --- |
| UUAAAUCAUGUAGGAUAUGCAUGGCGAAGCUACGCAGAAGGACAUGAGGAUCACCCAUGUUAUAGCUACCCGUUACGGUGGCAA | 89.1 nM | 239 nM | – | – |
| AUAAUGUGAGGAUAUACAUGAGGAUCACCCAUGUAAUUAAAUCGGAGAGCCACAAUUCGUAGAAGGUACAUUUA | 22 nM | 27.7 nM | – | – |
| UUACUCAUGUAAGGAUAUGCAGCCGCUUCGGCUGCAGAAGGUACUAUAAUACAUGAGGAUCACCCAUGUCUUUUUAAUUUAGAC | – | – | 82.7 nM | 36.5 nM |
| GACUGAUUGUAGAAGGUACUUGACAAUAUAUUUAAUUAUUGUAGACAUGAGGAUCACCCAUGUAGUAAGGAUAUACUUAUAACA | – | – | 18.4 nM | 9.96 nM |
| GCAGGUUAAGUAAGGAUAUACCUCUGGAAACAGAGGUAGAAGGUACAUGAGGAUCACCCAUGUUUCUCUUCUGC | 17.3 nM | 45.7 nM | – | – |
| AAUAGGGUCGUAAUAGCUAGCACAUGAGGAUCACCCAUGUACAGAAGGCGAGCCAAGGCGGCAAUCGAGGAUAUGUAGCAGGGU | 19.5 nM | 29.9 nM | – | – |
| GUACCAUAUGAGAAGGCGAUCAUGAAACAUGAUCGAGGAUAUCAUGAAAACAUGAGGAUCACCCAUGUAUGGGUAUUAAGGUAC | – | – | 61.4 nM | 23.7 nM |
| GCCAACUUAUGAGGAUAUGGCACCUUAUUGGUGCCAGAAGGCAUGUCUAUUGACAUGAGGAUCACCCAUGUAUUAUAGUUGGCA | – | – | 715 nM | 159 nM |
| GCGAUGAUCGAGAAGGCCACUACAUGAGGAUCACCCAUGUCGUGGUGUAUUGGAGGAUAUCGAUCGGCGUCUUAUGAGGAUAUA | 5.17 nM | 5.65 nM | – | – |
| UCGUAACGAGGAUAUACAAGGGUCAGGCCCGCCUGACACACACAUGAGGAUCACCCAUGUAGAAGGUGUAGCGC | 19.4 nM | 18.4 nM | – | – |
| UUGGACGUCGUCGGAUAUGUAGGAUAUUCCUACAUGAGGAUCACCCAUGUUGACAUGGAAGAAGGACAGAAGGACGAUGUCCAU | – | – | 83 nM | 4.6 nM |
| AUUAUUGACAUAGGAUAUUGUUACAUGAGGAUCACCCAUGUUAUUUGGGAACUAGGAAUAUUUUACAAGAAGGAUGUUGUUACA | – | – | 101 nM | 81.3 nM |
| ACAUCACAUGAGGAUCACCCAUGUCAGGAUAUCGACUGAACAGCUUCGGCUGUUCAGUCGAGAAGGGACAAUUA | 66.5 nM | 131 nM | – | – |
| AUCGUGUUAGGAUAUGCAUGUCGCUGGGUAGCUAGCGAUAGGCAGAAGGAACAUGAGGAUCACCCAUGUUCGGG | 158 nM | 78 nM | – | – |
| GCCGUAAAUGUGAGGAUAUACCUAUGGAUACAUAGGUAGAAGGCACAUGAGGAUCACCCAUGUUCUCAAUCGGC | 179 nM | 930 nM | – | – |
| UUUUGGUCAGGAUAUUGUUAGUUUAGUUGUUUGUAUUAGUUCGAGAAGGGACAUGAGGAUCACCCAUGUGAUUU | 99.2 nM | 102 nM | – | – |
| GUUUCUAUAUGUUAUAUUUAACAGUCAGAAGGUGAUACUACGACAUGAGGAUCACCCAUGUAAUUCAAGGAUAUGAACUUAAUC | – | – | 1110 nM | 450 nM |
| CUCGAGUUAGGAUAUUGAACGUAACAAGCGGGAACUCCCGCCAAGAAGGAACAUGAGGAUCACCCAUGUGAAAC | 21 nM | 21.3 nM | – | – |
| AAGUAGAUCCGAGGAUAUACAAAGUGGAAUCGCUACAUGAGGAUCACCCAUGUAGAAGGCGGAUCUACAGGUACUAAAGUACCA | 8.01 nM | 68.3 nM | – | – |
| GGAUCGAGAGUGAGGAUAUGCUGGUCCUUGGAUCAGCAGAAGGCACAUGAGGAUCACCCAUGUGGUUCCGAUCC | 28.8 nM | 244 nM | – | – |
| CGUGUUUAUGUGAGGAUAUUAUCAAGCUGAUUGUGUAAGAAGGCACAUGAGGAUCACCCAUGUGGCGAUUCCGC | 34.2 nM | 215 nM | – | – |
| GCAGGCGACCAGAAGGGUGACAUGAGGAUCACCCAUGUAGAUGUGUUCCCGCUUGGGAACCGUCCACAGGAUAUGGUUGGUUAU | – | – | 51.1 nM | 53.8 nM |
| CUGAGCAAUGUAGGAUAUCGACUGGAAUACAGUCGAGAAGGACAUGAGGAUCACCCAUGUCAAUGAGUGAAUAAUAAAGCUCAG | 20.7 nM | 118 nM | – | – |

Source: the EternaBench riboswitch data
